Test results from ChEMBL document CHEMBL1165950, “Design and synthesis of new potent anticancer pyrazoles with high FLT3 kinase inhibitory selectivity” (Bioorg Med Chem, 2010).

What was measured:
Type in all cases: functional
NCI/ADR-RES [1] = experiment: Cytotoxicity against human NCI/ADR-RES cells assessed as cell growth at 10 uM; conditions: read-out: Activity
Procedure, shortened: (§1)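 NCI-60 screen: cells grown in RPMI 1640 with 5% FBS and 2 mM L-glutamine, plated at 5000–40,000 cells/well according to doubling time, and preincubated 24 h at 37 °C, 5% CO2. The single 10 µM dose (DMSO stock) was added, then incubated 48 h. Cells were TCA-fixed and stained with 0.4% SRB, read at 515 nm, and growth % calculated against time-zero and control plates.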

SF-268 = experiment: Cytotoxicity against human SF268 cells assessed as cell growth at 0.001 uM after 48 hrs by sulforhodamine B assay; conditions: SF-268, 48 h, read-out: Activity
T47D = experiment: Cytotoxicity against human T47D cells assessed as cell growth at 0.001 uM after 48 hrs by sulforhodamine B assay; conditions: read-out: Activity
MDA-MB-435 [2] = experiment: Growth inhibition of human MDA-MB-435 cells after 48 hrs by sulforhodamine B assay; conditions: MDA-MB-435, 48 h
Procedure, shortened: (§2)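 NCI 60-cell screen, five-dose mode. Cells grown in RPMI 1640 with 5% FBS and 2 mM L-glutamine and plated at 5000-40,000 cells/well according to doubling time. After 24 h preincubation, a Tz plate was TCA-fixed. Five concentrations (10-fold or 1/2 log dilutions) were applied for 48 h at 37 °C. SRB staining read at 515 nm. IC50 taken from [(Ti-Tz)/(C-Tz)]×100 = 50.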

UACC-62 = experiment: Cytotoxicity against human UACC62 cells assessed as cell growth at 10 uM after 48 hrs by sulforhodamine B assay; conditions: UACC-62, 48 h, read-out: Activity
NCI-H522 [3] = experiment: Cytotoxicity against human NCI-H522 cells assessed as cell growth at 0.01 uM after 48 hrs by sulforhodamine B assay; conditions: NCI-H522, 48 h, read-out: Activity
M14 = experiment: Cytotoxicity against human M14 cells assessed as cell growth at 10 uM; conditions: read-out: Activity; procedure, shortened: as §1
MCF7 [4] = experiment: Cytotoxicity against human MCF7 cells assessed as cell growth at 0.01 uM after 48 hrs by sulforhodamine B assay; conditions: MCF7, 48 h, read-out: Activity
OVCAR-8 = experiment: Cytotoxicity against human OVCAR8 cells assessed as cell growth at 0.01 uM after 48 hrs by sulforhodamine B assay; conditions: OVCAR-8, 48 h, read-out: Activity
MDA-MB-231 = experiment: Cytotoxicity against human MDA-MB-231 cells assessed as cell growth at 10 uM; conditions: read-out: Activity; procedure, shortened: as §1
SF-295 [5] = experiment: Growth inhibition of human SF295 cells after 48 hrs by sulforhodamine B assay; conditions: SF-295, 48 h; procedure, shortened: as §2
CAKI-1 [6] = experiment: Cytotoxicity against human Caki1 cells assessed as cell growth at 10 uM; conditions: read-out: Activity
Procedure, shortened: (§3)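 Single-dose NCI-60 screen at 10 µM. Cells were grown in RPMI 1640 with 5% FBS and 2 mM L-glutamine, then treated for 48 h at 37 °C. Protein was measured by SRB staining with absorbance at 515 nm. Percentage growth was recorded, and inhibition percentage was calculated as 100 minus growth percentage.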

NCI/ADR-RES [7] = experiment: Cytotoxicity against human NCI/ADR-RES cells assessed as cell growth at 10 uM after 48 hrs by sulforhodamine B assay; conditions: read-out: Activity
SK-MEL-2 = experiment: Cytotoxicity against human SK-MEL-2 cells assessed as cell growth at 10 uM; conditions: read-out: Activity; procedure, shortened: as §1
UACC-257 = experiment: Cytotoxicity against human UACC257 cells assessed as cell growth at 10 uM; conditions: read-out: Activity; procedure, shortened: as §1
MCF7 [8] = experiment: Cytotoxicity against human MCF7 cells assessed as cell growth at 10 uM; conditions: read-out: Activity; procedure, shortened: as §1
NCI-H522 [9] = experiment: Growth inhibition of human NCI-H522 cells after 48 hrs by sulforhodamine B assay; conditions: NCI-H522, 48 h; procedure, shortened: as §2
CAKI-1 [10] = experiment: Cytotoxicity against human Caki1 cells assessed as cell growth at 100 nM after 48 hrs by sulforhodamine B assay; conditions: CAKI-1, 48 h, read-out: Activity
A549 = experiment: Cytotoxicity against human A549 cells assessed as cell growth at 10 uM; conditions: read-out: Activity; procedure, shortened: as §3
CCRF-CEM = experiment: Cytotoxicity against human CCRF-CEM cells assessed as cell growth at 100 nM after 48 hrs by sulforhodamine B assay; conditions: read-out: Activity
Procedure, shortened: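 NCI-60 five-dose screen. Cells were grown in RPMI 1640 with 5% FBS and 2 mM L-glutamine, plated at 5000–40,000 cells/well and preincubated for 24 h. Time-zero plates were TCA-fixed. DMSO-solubilized drug was added at five concentrations (10-fold or ½-log serial dilutions) for 48 h at 37 °C, 5% CO2. Cells were TCA-fixed, stained with 0.4% SRB and read at 515 nm. Percent growth used time-zero, control and test absorbances.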

MDA-MB-468 = experiment: Cytotoxicity against human MDA-MB-468 cells assessed as cell growth at 0.001 uM after 48 hrs by sulforhodamine B assay; conditions: MDA-MB-468, 48 h, read-out: Activity
HCT-116 = experiment: Cytotoxicity against human HCT116 cells assessed as cell growth at 10 uM; conditions: read-out: Activity; procedure, shortened: as §3
NCI-H322M = experiment: Cytotoxicity against human NCI-H322M cells assessed as cell growth at 1 uM after 48 hrs by sulforhodamine B assay; conditions: read-out: Activity
OVCAR-5 = experiment: Cytotoxicity against human OVCAR5 cells assessed as cell growth at 10 uM; conditions: read-out: Activity; procedure, shortened: as §1
MDA-MB-435 [11] = experiment: Cytotoxicity against human MDA-MB-435 cells assessed as cell growth at 1 uM after 48 hrs by sulforhodamine B assay; conditions: MDA-MB-435, 48 h, read-out: Activity
SW-620 = experiment: Cytotoxicity against human SW620 cells assessed as cell growth at 10 uM; conditions: read-out: Activity; procedure, shortened: as §1
MOLT-4 [12] = experiment: Cytotoxicity against human MOLT4 cells assessed as cell growth at 0.001 uM after 48 hrs by sulforhodamine B assay; conditions: MOLT-4, 48 h, read-out: Activity
MDA-MB-435 [13] = experiment: Cytotoxicity against human MDA-MB-435 cells assessed as cell growth at 0.001 uM after 48 hrs by sulforhodamine B assay; conditions: MDA-MB-435, 48 h, read-out: Activity
TK-10 [14] = experiment: Cytotoxicity against human TK10 cells assessed as cell growth at 0.01 uM after 48 hrs by sulforhodamine B assay; conditions: TK-10, 48 h, read-out: Activity
HOP-92 = experiment: Cytotoxicity against human HOP92 cells assessed as cell growth at 1 uM after 48 hrs by sulforhodamine B assay; conditions: HOP-92, 48 h, read-out: Activity
TK-10 [15] = experiment: Cytotoxicity against human TK10 cells assessed as cell growth at 0.001 uM after 48 hrs by sulforhodamine B assay; conditions: TK-10, 48 h, read-out: Activity
SNB-19 = experiment: Cytotoxicity against human SNB19 cells assessed as cell growth at 100 nM after 48 hrs by sulforhodamine B assay; conditions: SNB-19, 48 h, read-out: Activity
SF-295 [16] = experiment: Cytotoxicity against human SF295 cells assessed as cell growth at 10 uM; conditions: read-out: Activity; procedure, shortened: as §1
MOLT-4 [17] = experiment: Cytotoxicity against human MOLT4 cells assessed as cell growth at 1 uM after 48 hrs by sulforhodamine B assay; conditions: MOLT-4, 48 h, read-out: Activity
[18] = read-out: LC50 (the source's name)

Q: Which growth at 10 µM (NCI/ADR-RES [1]) does the source give for Cc1cc(O)cc(-c2nn(CC#N)cc2-c2ccnc(-c3ccc(N(C)C)cc3)c2)c1 here?
A: The growth at 10 µM was 6.33%.

Q: And the growth at 0.001 µM (SF-268)?
A: Its growth at 0.001 µM is 97%.

Q: And the growth at 0.001 µM (T47D)?
A: The growth at 0.001 µM was 93%.

Q: And the GI50 (MDA-MB-435 [2])?
A: Its GI50 is 1.01 µM.

Q: What about the TGI (MDA-MB-435 [2]) of the same molecule?
A: The TGI was 3.21 µM.

Q: What about the CC50 (MDA-MB-435 [2]; [18]) of the same molecule?
A: Its CC50 is over 100 µM.

Q: What about the growth at 10 µM (UACC-62) of the same molecule?
A: The growth at 10 µM was -80%.

Q: And the growth at 0.01 µM (NCI-H522 [3])?
A: Its growth at 0.01 µM is 84%.

Q: What about the growth at 10 µM (M14) of the same molecule?
A: The growth at 10 µM was 6.66%.

Q: What about the growth at 0.01 µM (MCF7 [4]) of the same molecule?
A: Its growth at 0.01 µM is 89%.

Q: And the growth at 0.01 µM (OVCAR-8)?
A: The growth at 0.01 µM was 97%.

Q: And the growth at 10 µM (MDA-MB-231)?
A: The growth at 10 µM was 40.8%.

Q: What about the GI50 (SF-295 [5]) of the same molecule?
A: Its GI50 is 2.18 µM.

Q: What about the TGI (SF-295 [5]) of the same molecule?
A: Its TGI is 8.71 µM.

Q: And the CC50 (SF-295 [5]; [18])?
A: The CC50 was 84.1 µM.

Q: And the growth at 10 µM (CAKI-1 [6])?
A: Its growth at 10 µM is 44.5%.

Q: And the growth at 10 µM (NCI/ADR-RES [7])?
A: The growth at 10 µM was -4%.

Q: And the growth at 10 µM (SK-MEL-2)?
A: The growth at 10 µM was 43.2%.

Q: What about the growth at 10 µM (UACC-257) of the same molecule?
A: Its growth at 10 µM is 54.1%.

Q: And the growth at 10 µM (MCF7 [8])?
A: The growth at 10 µM was 14.9%.

Q: And the GI50 (NCI-H522 [9])?
A: Its GI50 is 1.93 µM.

Q: And the TGI (NCI-H522 [9])?
A: Its TGI is 7.14 µM.

Q: What about the CC50 (NCI-H522 [9]; [18]) of the same molecule?
A: Its CC50 is 68.1 µM.

Q: And the growth at 0.1 µM (CAKI-1 [10])?
A: The growth at 0.1 µM was 85%.

Q: What about the growth at 10 µM (A549) of the same molecule?
A: The growth at 10 µM was 39%.

Q: What about the growth at 0.1 µM (CCRF-CEM) of the same molecule?
A: Its growth at 0.1 µM is 96%.

Q: And the growth at 0.001 µM (MDA-MB-468)?
A: Its growth at 0.001 µM is 98%.

Q: What about the growth at 10 µM (HCT-116) of the same molecule?
A: Its growth at 10 µM is 12.3%.

Q: What about the growth at 1 µM (NCI-H322M) of the same molecule?
A: Its growth at 1 µM is 38%.

Q: What about the growth at 10 µM (OVCAR-5) of the same molecule?
A: The growth at 10 µM was 111%.

Q: What about the growth at 1 µM (MDA-MB-435 [11]) of the same molecule?
A: The growth at 1 µM was -49%.

Q: What about the growth at 10 µM (SW-620) of the same molecule?
A: Its growth at 10 µM is 25%.

Q: And the growth at 0.001 µM (MOLT-4 [12])?
A: Its growth at 0.001 µM is 100%.

Q: What about the growth at 0.001 µM (MDA-MB-435 [13]) of the same molecule?
A: The growth at 0.001 µM was 99%.

Q: And the growth at 0.01 µM (TK-10 [14])?
A: The growth at 0.01 µM was 107%.

Q: What about the growth at 1 µM (HOP-92) of the same molecule?
A: Its growth at 1 µM is 25%.

Q: And the growth at 0.001 µM (TK-10 [15])?
A: The growth at 0.001 µM was 105%.

Q: And the growth at 0.1 µM (SNB-19)?
A: Its growth at 0.1 µM is 93%.

Q: What about the growth at 10 µM (SF-295 [16]) of the same molecule?
A: Its growth at 10 µM is 56.9%.

Q: What about the growth at 1 µM (MOLT-4 [17]) of the same molecule?
A: Its growth at 1 µM is 11%.
